# CHOP UPR activ = activators of apoptotic arm of unfolded protein response (CHOP). CHO-CHOP luciferase reporter, UPR activation, luminescence; percent of tunicamycin response over DMSO baseline. hit rate 0.34% among 330,000. activation, % at 10 µM. AID 449763;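 active = at 10 µM dose, activation of 40% or more, normalized to positive control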;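 also: 100% = tunicamycin at 10 µg/mL and 0% = DMSO alone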
#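 Test system: CHO CHOP reporter cells. Input: 500 CHO-CHOP cells per well. Medium: F12 with 10% FBS. Technique: luciferase luminescence. Measure: percent activation relative to tunicamycin control. Dosing: 10 µM compound, 0.5% DMSO. Timing: 16-18 h cell attachment, then 6 h compound exposure, 37 °C.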
# Jurkat NFkB inh = lowers PMA/ionomycin-induced NF-kB signal in Jurkat cells | PMA/ionomycin-induced NF-kB luciferase reporter, luminescence | inhibition, % at 4 µM | hit rate 0.53% among 330,000 | AID 435003; in the data active = inhibition above about 50%
# 697 NFkB inh = inhibitors of the PMA/ionomycin-induced NF-kB reporter in 697 B cells | 697 B-cell NF-kB luciferase reporter, 16 h | inhibition, % at 4 µM | hit rate 0.33% among 330,000 | AID 435022; in the data active = inhibition above about 35%
# XBP1 UPR activ = adaptive UPR (XBP1) activation; CHO-XBP1 luciferase reporter, IRE1-XBP1 UPR activation, luminescence; percent of tunicamycin response, DMSO as zero; activation, % at 20 µM; hit rate 0.33% among 330,000; AID 463104;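 active = versus positive control, 20 µM dose yields 30% or more activation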;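 also: 100% = tunicamycin at 10 µg/mL and 0% = DMSO only wells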
#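 Test system: CHO-XBP1 luciferase reporter cells | Buffer or medium: Serum-containing F12 medium, 10% FBS | Schedule: 6 h compound exposure at 37 °C, 5% CO2 | Detection: Steady-Glo luciferase glow luminescence, 10 min after reagent addition | Read-out basis: Activation, % of tunicamycin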
# CRFBP-R2 block = antagonists of CRF-binding protein/CRF-R2 receptor complex | HEK293 CRF-R2/CRF-BP, CRF-induced calcium fluorescence | inhibition, % at 11.8 µM | hit rate 0.59% among 350,000;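 active = inhibition of the ligand-induced calcium signal above about 50% at the single tested concentration, limit read from the data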
# 697 NFkB conf = inhibitors of the PMA/ionomycin-induced NF-kB reporter in 697 B cells, retest; shares compounds with 697 NFkB inh; 697 B-cell NF-kB luciferase, 16 h; inhibition, % at 4 µM; hit rate 35% among 2,000; AID 449746; in the data active = inhibition mostly above about 28%, no sharp cut-off; inactive = mostly below about 22%
# The depositor's hits bear a star; i = inactive; · = no result shown. An excerpt weighted towards active compounds, which were near 1.8% of everything screened.
SMILES,CHOP UPR activ,Jurkat NFkB inh,697 NFkB inh,XBP1 UPR activ,CRFBP-R2 block,697 NFkB conf
CCNS(=O)(=O)c1ccc2c3c(cccc13)C(=O)N2,-2,5,38*,0,6,19
O=C(c1cc2nc(-c3ccccc3)cc(-c3ccccc3)n2n1)N1CCN(C(=O)c2ccco2)CC1,4,18,42*,1,55*,36*
COc1ccc(S(=O)(=O)N2CCC(C(=O)N[C@@H](C)C(=O)NCc3ccc(F)cc3)CC2)cc1,0,11,-3,-2,1,·
O=c1cc(N2CCN(c3ccccc3)CC2)[nH]c(=O)n1C1CCCCC1,-1,-10,-30,5,-10,·
Cn1nc(-c2ccc(Cl)cc2)nc2c(=O)n(C)c(=O)nc1-2,-9,28,-316,-4,·,-293
CC(C)c1ccc(NC(=O)Cn2nnc(C(=O)NCc3ccco3)c2N)cc1,1,-2,-6,-1,2,·
CCOC(=O)c1c2ccc(OCC(=O)NN)cc2n2ccccc12,-1,-1,10,-3,-14,·
O=C(Nc1cccc(Cl)c1)c1ccc(OC(=S)N2CCOCC2)cc1,6,-82,-84,6,-30,·
FC(F)(F)c1nnc(-c2ccccc2)nc1Oc1ccc(Cl)cc1Cl,3,-17,2,-4,1,·
COc1ccc(-c2nc(NC(=O)c3n[nH]c(=O)c4ccccc34)sc2C)cc1,3,-42,i,-1,-7,-52
Cc1cc2sc(NC(=O)c3ccco3)nc2cc1Cl,1,-127,-360,-7,0,-284
O=C(CN1C(=O)c2ccccc2S1(=O)=O)c1ccc(Cl)cc1Cl,-9,-14,74*,-9,-21,74*
COc1ccc(-c2nn(-c3ccccc3)cc2/C=C(\C#N)C(N)=O)cc1[N+](=O)[O-],-1,-20,38*,-2,15,9
Cc1ccc(CSc2nnc(SCC(=O)N/N=C/C=C/c3ccccc3[N+](=O)[O-])s2)cc1,4,-7,66*,-1,4,55*
CCn1c(=O)cc(SCC(=O)N2CCN(C(=O)c3ccco3)CC2)c2ccccc21,-1,6,53*,2,-2,38*
CCOc1ccc(-n2c(SCC(=O)Nc3ccc4c(c3)OCCO4)nc3c(c2=O)SCC3)cc1,0,-16,38*,-2,-10,32*
CC(C)COc1cccc(-c2cc(C(=O)N/N=C/c3ccncc3)c3ccccc3n2)c1,8,8,i,0,-13,i
CC(=O)c1ccc(OCCCC(=O)Nc2cc(S(=O)(=O)N3CCCCC3)ccc2C)cc1,-1,15,9,-4,1,·
CCCCn1cnc2c(SCc3ccc(Br)cc3)nc(N)nc21,·,·,·,·,6,·
Cc1cc(O)cc(C)c1Cl,0,1,10,-6,15,·
Cn1c(-c2ccccc2)cc2onc(-c3ccccc3)c2c1=O,-6,-66,-325,-7,-11,-360
Cc1cccc(NC(=O)C(CCC(N)=O)NC(=O)OCc2ccccc2)c1 (centres undefined),2,-6,18,-5,-6,·
CCOc1ccccc1-c1nc(CN2CCCN(C(=O)c3ccco3)CC2)c(C)o1,2,-3,-25,-1,10,·
O=C(N/N=C/c1ccc(Cl)cc1Cl)c1ccc(-n2cnnn2)cc1,3,5,39*,1,0,35*
CC1CCCCN1CCCNC(=O)c1ccc(NC(=O)C2=CSCCO2)cc1 (centres undefined),1,-10,-7,-1,-3,·
SMILES,CHOP UPR activ,Jurkat NFkB inh,697 NFkB inh,XBP1 UPR activ,CRFBP-R2 block,697 NFkB conf
CCOC(=O)c1c(-c2ccccc2)c[nH]c1C,·,·,·,·,21,·
O=C(CCCCCCC(=O)Nc1ccccc1)NO,2,24,i,20,25,-336
Nc1c(-c2cccs2)cnc2c(-c3ccc(F)cc3)cnn12,5,-147,-319,-3,-3,-358
Oc1ccc(/C=C/c2ccc3ccccc3n2)cc1,-7,15,-116,-7,0,·
Cn1c(=O)cc(OCCCC(=O)NCc2ccccn2)c2ccccc21,0,4,36*,0,7,31*
Nc1ccc(C(=O)OCc2nc3cc4ccccc4cc3[nH]2)cc1,3,-42,i,-3,-20,-381

# Bioassay records (PubChem)
